Measurements published in ChEMBL document CHEMBL1155944 (J Med Chem, 2008).

Legend:
[1] = molecular target: T1, Gamma-aminobutyric acid receptor subunit alpha-1 (Rattus norvegicus, UniProt P62813+P63138); test: Agonist activity at rat wild type GABAA alpha-1-beta-2 receptor expressed in Xenopus laevis oocytes at -60 mV by Two-Electrode voltage clamp method; format: functional, cell-based, Oocyte
[2] = Agonist activity at rat GABAA alpha-1F64C-beta-2 receptor mutant expressed in Xenopus laevis oocytes at -60 mV by Two-Electrode voltage clamp method; format: functional, cell-based; settings: Oocyte
[3] = Agonist activity at rat GABAA alpha-1S68C-beta-2 receptor mutant expressed in Xenopus laevis oocytes at -60 mV by Two-Electrode voltage clamp method; format: functional, cell-based; settings: Oocyte
[4] = molecular target: Gamma-aminobutyric acid receptor subunit alpha-1 (Rattus norvegicus) (UniProt P62813); test: Agonist activity at rat wild type GABAA alpha-1-beta-2 receptor expressed in Xenopus laevis oocytes at -60 mV at 30 mM by Two-Electrode voltage clamp method; format: functional, cell-based; settings: Oocyte
Gamma-aminobutyric acid receptor subunit alpha-1 (Rattus norvegicus), sequence (P62813 whole entry): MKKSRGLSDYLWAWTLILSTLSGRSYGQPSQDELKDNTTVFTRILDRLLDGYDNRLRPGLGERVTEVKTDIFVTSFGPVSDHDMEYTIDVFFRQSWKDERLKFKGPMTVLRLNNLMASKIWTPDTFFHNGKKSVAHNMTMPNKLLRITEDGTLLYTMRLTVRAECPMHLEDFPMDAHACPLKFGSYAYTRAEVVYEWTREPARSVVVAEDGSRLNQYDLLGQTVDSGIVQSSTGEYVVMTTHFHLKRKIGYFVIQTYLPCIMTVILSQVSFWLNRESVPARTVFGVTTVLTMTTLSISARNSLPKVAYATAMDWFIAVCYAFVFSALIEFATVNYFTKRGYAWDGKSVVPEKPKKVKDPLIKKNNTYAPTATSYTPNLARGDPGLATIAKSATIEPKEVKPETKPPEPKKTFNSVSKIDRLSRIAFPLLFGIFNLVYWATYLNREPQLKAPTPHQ
Procedure, shortened: (§1)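 Rat α1β2 receptors (wt or cysteine mutant) expressed in Xenopus oocytes. Two-electrode voltage clamp at −60 mV, room temperature, Ca2+-free frog Ringer, pH 7.5. Increasing test concentrations applied alone. Currents normalized to the maximal GABA-induced current. Some dose-response curves had only two trials.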

[5] = Agonist activity at rat GABAA alpha-1F64C-beta-2 receptor mutant expressed in Xenopus laevis oocytes at -60 mV at 30 mM by Two-Electrode voltage clamp method; format: functional, Oocyte; procedure, shortened: as §1
[6] = Agonist activity at rat GABAA alpha-1S68C-beta-2 receptor mutant expressed in Xenopus laevis oocytes at -60 mV at 30 mM by Two-Electrode voltage clamp method; format: functional, Oocyte; procedure, shortened: as §1
[7] = molecular target: T1, Gamma-aminobutyric acid receptor subunit alpha-1; test: Agonist activity at rat wild type GABAA alpha-1-beta-2 receptor expressed in Xenopus laevis oocytes as inhibition of GABA-induced current at -60 mV by Two-Electrode voltage clamp method in presence of picrotoxinin; format: functional, cell-based, Oocyte
[8] = Agonist activity at rat GABAA alpha-1F64C-beta-2 receptor mutant expressed in Xenopus laevis oocytes assessed as inhibition of GABA-induced current at -60 mV by Two-Electrode voltage clamp method in presence of picrotoxinin; format: functional, cell-based; settings: Oocyte
[9] = Agonist activity at rat GABAA alpha-1S68C-beta-2 receptor mutant expressed in Xenopus laevis oocytes as inhibition of GABA-induced current at -60 mV by Two-Electrode voltage clamp method in presence of picrotoxinin; format: functional, cell-based; settings: Oocyte
[10] = molecular target: Gamma-aminobutyric acid receptor subunit alpha-1 (Rattus norvegicus) (UniProt P62813); test: Agonist activity at rat wild type GABAA alpha-1-beta-2 receptor expressed in Xenopus laevis oocytes as inhibition of GABA-induced current at -60 mV at 1 mM by Two-Electrode voltage clamp method; format: functional, cell-based; parameters: scale not given: the % may be the effect or the level left; settings: Oocyte
Procedure, shortened: (§2)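 Xenopus oocytes injected with rat α1 (wt or cysteine mutant) plus β2 mRNA, kept 2–10 days at 17 °C. Two-electrode voltage clamp at −60 mV, room temperature, Ca2+-free frog Ringer, pH 7.5.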

[11] = Agonist activity at rat GABAA alpha-1F64C-beta-2 receptor mutant expressed in Xenopus laevis oocytes assessed as inhibition of GABA-induced current at -60 mV at 1 mM by Two-Electrode voltage clamp method; format: functional, Oocyte; parameters: scale not given: the % may be the effect or the level left; procedure, shortened: as §2
[12] = Agonist activity at rat GABAA alpha-1S68C-beta-2 receptor mutant expressed in Xenopus laevis oocytes as inhibition of GABA-induced current at -60 mV at 1 mM by Two-Electrode voltage clamp method; format: functional, Oocyte; parameters: scale not given: the % may be the effect or the level left; procedure, shortened: as §2
[13] = molecular target: Gamma-aminobutyric acid receptor subunit alpha-1 (Rattus norvegicus) (UniProt P62813); test: Agonist activity at rat wild type GABAA alpha-1-beta-2 receptor expressed in Xenopus laevis oocytes assessed as inhibition of drug-induced current at -60 mV at 10 mM in presence of 100 uM picrotoxinin by Two-Electrode voltage clamp method; format: functional, cell-based; parameters: scale not given: the % may be the effect or the level left; settings: Oocyte
Procedure, shortened: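 Oocytes expressing rat α1β2, two-electrode voltage clamp at −60 mV. Several 10 mM test pulses applied, then washout. 100 μM picrotoxinin applied, immediately followed by co-application of 10 mM drug plus 100 μM picrotoxinin, and the current recorded.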

[14] = Agonist activity at rat GABAA alpha-1F64C-beta-2 receptor mutant expressed in Xenopus laevis oocytes assessed as reduction of GABA-induced current at -60 mV at 10 mM by Two-Electrode voltage clamp method in presence of 10 uM 2-sulfonatoethyl methanethiosulfonate; format: functional, Oocyte; parameters: scale not given: the % may be the effect or the level left
[15] = Agonist activity at rat GABAA alpha-1S68C-beta-2 receptor mutant expressed in Xenopus laevis oocytes assessed as reduction of GABA-induced current at -60 mV at 10 mM by Two-Electrode voltage clamp method in presence of 450 uM 2-sulfonatoethyl methanethiosulfonate; format: functional, Oocyte; parameters: scale not given: the % may be the effect or the level left
[16] = Agonist activity at rat GABAA alpha-1R66C-beta-2 receptor mutant expressed in Xenopus laevis oocytes assessed as inhibition of GABA-induced current at -60 mV at 10 mM in presence of 2 mM 2-sulfonatoethyl methanethiosulfonate by Two-Electrode voltage clamp method; format: functional, Oocyte; parameters: scale not given: the % may be the effect or the level left
[17] = Agonist activity at rat GABAA alpha-1R66C-beta-2 receptor mutant expressed in Xenopus laevis oocytes assessed as reduction of GABA-induced current at -60 mV at 30 mM by Two-Electrode voltage clamp method in presence of 5.5 mM GABA; format: functional, Oocyte; parameters: scale not given: the % may be the effect or the level left
Procedure, shortened: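 α1R66Cβ2 oocytes, two-electrode voltage clamp at −60 mV. […] Then 10 mM MTSES (12 s) and 10 mM DTT (20 s) were applied. Reaction rate fitted monoexponentially against cumulative application time.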

[18] = molecular target: Gamma-aminobutyric acid receptor subunit alpha-6 (Rattus norvegicus) (UniProt P30191); test: Displacement of [3H]Muscimol from GABAAalpha6 receptor in Sprague-Dawley rat brain cerebellum membrane at 1 mM; format: tissue-based
Gamma-aminobutyric acid receptor subunit alpha-6 (Rattus norvegicus), sequence (P30191 whole entry): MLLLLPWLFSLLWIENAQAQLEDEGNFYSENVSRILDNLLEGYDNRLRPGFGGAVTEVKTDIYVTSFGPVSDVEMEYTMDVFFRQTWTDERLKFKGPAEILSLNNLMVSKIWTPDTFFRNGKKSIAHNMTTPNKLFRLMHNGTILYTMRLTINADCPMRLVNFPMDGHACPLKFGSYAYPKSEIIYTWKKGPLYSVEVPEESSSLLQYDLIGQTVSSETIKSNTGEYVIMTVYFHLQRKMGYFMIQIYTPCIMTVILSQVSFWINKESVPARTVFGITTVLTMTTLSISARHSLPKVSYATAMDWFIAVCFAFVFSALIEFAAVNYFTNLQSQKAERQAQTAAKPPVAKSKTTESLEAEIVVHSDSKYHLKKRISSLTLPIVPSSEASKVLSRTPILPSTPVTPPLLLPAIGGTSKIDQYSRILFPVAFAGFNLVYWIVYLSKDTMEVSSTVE
Procedure, shortened: (§3)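 Well-washed membranes from adult male Sprague-Dawley rat cortex or cerebellum (50–200 μg protein). Incubated 60 min on ice in 50 mM Tris/citrate, pH 7.3, with 6 nM [3H]muscimol and test compound. […] Filtered and counted by scintillation. IC50 and pseudo-Hill coefficient obtained by nonlinear regression.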

Rattus norvegicus [19] = organism: Rattus norvegicus; test: Displacement of [3H]Muscimol from GABAA alpha-1-alpha-5 receptor in Sprague-Dawley rat brain cortex membrane at 100 uM; procedure, shortened: as §3
Rattus norvegicus [20] = organism: Rattus norvegicus; test: Displacement of [3H]Muscimol from GABAA alpha-1-alpha-5 receptor in Sprague-Dawley rat brain cortex membrane at 1 mM; procedure, shortened: as §3
[21] = molecular target: Gamma-aminobutyric acid receptor subunit alpha-6 (Rattus norvegicus) (UniProt P30191); test: Displacement of [3H]Muscimol from GABAAalpha6 receptor in Sprague-Dawley rat brain cerebellum membrane at 100 uM; format: tissue-based; procedure, shortened: as §3
Rattus norvegicus [22] = organism: Rattus norvegicus; test: (§4) Displacement of [3H]Muscimol from GABAA alpha-1-alpha-5 receptor in Sprague-Dawley rat brain cortex membrane; procedure, shortened: as §3
[23] = molecular target: Gamma-aminobutyric acid receptor subunit alpha-6 (Rattus norvegicus) (UniProt P30191); test: (§5) Displacement of [3H]Muscimol from GABAAalpha6 receptor in Sprague-Dawley rat brain cerebellum membrane; format: tissue-based; procedure, shortened: as §3
[24] = molecular target: Gamma-aminobutyric acid receptor subunit alpha-6 (Rattus norvegicus, UniProt P30191); test: as §5; format: tissue-based; procedure, shortened: as §3
Gamma-aminobutyric acid receptor subunit alpha-6 (Rattus norvegicus, UniProt P30191), sequence (P30191 whole entry): as above

[25] = molecular target: GABA A receptor alpha-5/beta-3/gamma-2 (Rattus norvegicus) (UniProt P18508+P19969+P63079); test: Intrinsic activity at recombinant rat GABAA alpha-5-beta-3-gamma-2 receptor expressed in HEK293 cells assessed as induction of current at 1 mM by whole-cell patch-clamp technique relative to GABA; format: cell-based
Procedure, shortened: (§6)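 Rat αiβ3γ2S receptors transiently expressed in HEK293 cells, with EGFP marking transfected cells, recorded 2 days after transfection. Whole-cell patch clamp in HEPES saline, pH 7.35. Drug applied alone at 1, 10, 100 and 1000 μM. […] Data from at least four cells.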

[26] = molecular target: T2, GABA A receptor alpha-2/beta-2/gamma-2 (Rattus norvegicus) (UniProt P18508+P23576+P63138); test: Intrinsic activity at recombinant rat GABAA alpha-2-beta-3-gamma-2 receptor expressed in HEK293 cells assessed as induction of current at 1 mM by whole-cell patch-clamp technique relative to GABA; format: cell-based; procedure, shortened: as §6
[27] = molecular target: Gamma-aminobutyric acid receptor subunit alpha-3 (Rattus norvegicus) (UniProt P20236); test: Intrinsic activity at recombinant rat GABAA alpha-3-beta-3-gamma-2 receptor expressed in HEK293 cells assessed as induction of current at 1 mM by whole-cell patch-clamp technique relative to GABA; format: cell-based; procedure, shortened: as §6
Gamma-aminobutyric acid receptor subunit alpha-3 (Rattus norvegicus), sequence (P20236 whole entry): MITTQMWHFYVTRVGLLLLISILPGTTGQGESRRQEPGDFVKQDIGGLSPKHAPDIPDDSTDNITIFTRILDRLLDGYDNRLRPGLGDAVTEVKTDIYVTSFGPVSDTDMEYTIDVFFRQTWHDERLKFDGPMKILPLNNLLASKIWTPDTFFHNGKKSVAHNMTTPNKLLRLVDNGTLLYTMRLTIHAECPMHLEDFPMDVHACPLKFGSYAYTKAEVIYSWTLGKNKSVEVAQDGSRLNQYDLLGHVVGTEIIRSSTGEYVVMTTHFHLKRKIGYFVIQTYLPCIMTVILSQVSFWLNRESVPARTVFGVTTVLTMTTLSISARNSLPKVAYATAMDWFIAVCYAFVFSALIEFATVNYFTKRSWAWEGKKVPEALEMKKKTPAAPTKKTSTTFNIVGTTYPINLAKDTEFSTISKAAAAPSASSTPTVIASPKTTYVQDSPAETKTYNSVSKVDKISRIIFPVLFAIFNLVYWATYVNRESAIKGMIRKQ

[28] = molecular target: T2, GABA A receptor alpha-2/beta-2/gamma-2 (Rattus norvegicus); test: Antagonist activity at recombinant rat GABAA alpha-2-beta-3-gamma-2 receptor expressed in HEK293 cells assessed as inhibition of GABA-induced current at 1 uM by whole-cell patch-clamp technique; format: functional, cell-based; parameters: scale not given: the % may be the effect or the level left
Procedure, shortened: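 HEK293 cells transiently transfected by calcium phosphate with rat αi, β3, γ2S and EGFP cDNAs, recorded 2 days later. Whole-cell patch clamp in HEPES saline, pH 7.35. […] Response expressed relative to the GABA-alone current. Data from at least four cells.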

[29] = molecular target: Gamma-aminobutyric acid receptor subunit alpha-3 (Rattus norvegicus, UniProt P18508+P20236+P63079); test: Agonist activity at rat recombinant GABAA alpha-3-beta-3-gamma-2 receptor expressed in HEK293 cells assessed as normalization of GABA-induced current by whole cell patch-clamp technique; format: functional, cell-based
Gamma-aminobutyric acid receptor subunit alpha-3, sequence (P20236 whole entry, one chain of several): as the sequence (P20236 whole entry) above
Procedure, shortened: (§7)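 HEK293 cells transiently co-transfected (calcium phosphate) with rat αi, β3 and γ2S cDNAs plus EGFP marker; recorded 2 days later by whole-cell patch clamp in HEPES saline pH 7.35.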

[30] = molecular target: Gamma-aminobutyric acid receptor subunit alpha-4 (Rattus norvegicus, UniProt P18508+P28471+P63079); test: Agonist activity at rat recombinant GABAA alpha-4-beta-3-gamma-2 receptor expressed in HEK293 cells assessed as normalization of GABA-induced current by whole cell patch-clamp technique; format: functional, cell-based; procedure, shortened: as §7
Gamma-aminobutyric acid receptor subunit alpha-4, sequence (P28471 whole entry, one chain of several): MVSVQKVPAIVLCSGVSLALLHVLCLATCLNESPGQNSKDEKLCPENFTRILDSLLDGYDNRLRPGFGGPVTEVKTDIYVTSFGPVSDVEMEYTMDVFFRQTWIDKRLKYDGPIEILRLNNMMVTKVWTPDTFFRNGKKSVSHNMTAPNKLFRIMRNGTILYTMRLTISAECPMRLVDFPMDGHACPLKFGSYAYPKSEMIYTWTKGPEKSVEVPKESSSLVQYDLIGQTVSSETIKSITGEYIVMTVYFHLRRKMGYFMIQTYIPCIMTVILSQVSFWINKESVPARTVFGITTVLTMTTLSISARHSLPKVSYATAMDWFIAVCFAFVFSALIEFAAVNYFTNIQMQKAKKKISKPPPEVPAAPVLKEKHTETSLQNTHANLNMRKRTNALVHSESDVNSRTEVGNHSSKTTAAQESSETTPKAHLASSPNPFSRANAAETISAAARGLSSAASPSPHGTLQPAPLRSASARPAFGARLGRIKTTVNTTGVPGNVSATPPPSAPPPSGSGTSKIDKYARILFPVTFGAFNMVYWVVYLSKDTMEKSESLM

[31] = molecular target: GABA A receptor alpha-5/beta-3/gamma-2 (Rattus norvegicus, UniProt P18508+P19969+P63079); test: Agonist activity at rat recombinant GABAA alpha-5-beta-3-gamma-2 receptor expressed in HEK293 cells assessed as normalization of GABA-induced current by whole cell patch-clamp technique; format: functional, cell-based; procedure, shortened: as §7
GABA A receptor alpha-5/beta-3/gamma-2, sequence (P18508 whole entry): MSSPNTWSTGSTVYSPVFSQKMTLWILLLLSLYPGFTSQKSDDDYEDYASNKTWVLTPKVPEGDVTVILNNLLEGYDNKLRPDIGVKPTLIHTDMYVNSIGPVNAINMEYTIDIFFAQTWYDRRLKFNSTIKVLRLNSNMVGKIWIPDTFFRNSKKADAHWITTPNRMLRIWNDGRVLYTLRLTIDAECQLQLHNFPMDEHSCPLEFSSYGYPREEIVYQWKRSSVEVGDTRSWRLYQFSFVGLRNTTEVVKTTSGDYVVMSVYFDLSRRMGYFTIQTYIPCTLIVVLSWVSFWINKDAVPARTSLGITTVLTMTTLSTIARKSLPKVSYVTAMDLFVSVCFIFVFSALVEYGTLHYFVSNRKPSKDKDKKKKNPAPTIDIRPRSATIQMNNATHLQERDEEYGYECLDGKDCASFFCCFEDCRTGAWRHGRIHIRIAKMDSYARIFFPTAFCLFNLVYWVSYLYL
GABA A receptor alpha-5/beta-3/gamma-2, sequence (P19969 whole entry): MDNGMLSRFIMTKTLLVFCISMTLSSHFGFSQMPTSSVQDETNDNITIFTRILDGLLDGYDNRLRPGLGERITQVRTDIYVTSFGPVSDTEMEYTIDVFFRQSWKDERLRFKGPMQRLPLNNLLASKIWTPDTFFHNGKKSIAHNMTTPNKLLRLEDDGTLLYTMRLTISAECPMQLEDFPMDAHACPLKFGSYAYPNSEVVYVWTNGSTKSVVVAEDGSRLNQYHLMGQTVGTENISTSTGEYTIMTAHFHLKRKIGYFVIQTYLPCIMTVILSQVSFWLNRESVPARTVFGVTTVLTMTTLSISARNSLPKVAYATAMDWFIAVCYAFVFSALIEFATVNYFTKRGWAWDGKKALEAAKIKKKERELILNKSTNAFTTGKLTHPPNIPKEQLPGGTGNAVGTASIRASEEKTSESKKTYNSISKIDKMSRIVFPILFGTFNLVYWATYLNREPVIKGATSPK
GABA A receptor alpha-5/beta-3/gamma-2, sequence (P63079 whole entry): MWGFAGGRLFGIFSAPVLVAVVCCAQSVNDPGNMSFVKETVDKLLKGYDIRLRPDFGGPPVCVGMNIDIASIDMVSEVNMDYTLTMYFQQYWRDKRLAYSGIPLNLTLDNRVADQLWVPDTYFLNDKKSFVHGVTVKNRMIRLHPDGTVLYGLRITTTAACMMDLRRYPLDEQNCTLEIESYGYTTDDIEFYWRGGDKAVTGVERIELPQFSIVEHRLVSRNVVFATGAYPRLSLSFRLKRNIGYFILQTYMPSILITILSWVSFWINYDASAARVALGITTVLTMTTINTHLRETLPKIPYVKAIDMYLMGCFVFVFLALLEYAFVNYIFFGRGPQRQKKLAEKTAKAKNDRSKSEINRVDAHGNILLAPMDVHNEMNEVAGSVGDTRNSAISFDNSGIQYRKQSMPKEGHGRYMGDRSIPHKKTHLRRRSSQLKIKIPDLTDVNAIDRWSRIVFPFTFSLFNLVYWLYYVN

[32] = molecular target: Gamma-aminobutyric acid receptor subunit alpha-6 (Rattus norvegicus, UniProt P18508+P30191+P63079); test: Agonist activity at rat recombinant GABAA alpha-6-beta-3-gamma-2 receptor expressed in HEK293 cells assessed as normalization of GABA-induced current by whole cell patch-clamp technique; format: functional, cell-based
Gamma-aminobutyric acid receptor subunit alpha-6 (Rattus norvegicus, UniProt P18508+P30191+P63079), sequence (P30191 whole entry, the tested form may be a part, one chain of several): as the sequence (P30191 whole entry) above
Procedure, shortened: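 HEK293 cells transiently transfected by calcium phosphate with rat α6 (2 μg), β3 (0.4 μg) and γ2S (0.3 μg) cDNAs plus 1 μg EGFP vector per plate. Whole-cell patch clamp was done 2 days later on EGFP-positive cells in HEPES saline at pH 7.35. Compound was applied alone by fast perfusion at 1, 10, 100 and 1000 μM.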

[33] = as §4; procedure, shortened: as §3
[34] = molecular target: Gamma-aminobutyric acid receptor subunit alpha-6 (Rattus norvegicus) (UniProt P30191); test: Intrinsic activity at recombinant rat GABAA alpha-6-beta-3-gamma-2 receptor expressed in HEK293 cells assessed as induction of current at 1 mM by whole-cell patch-clamp technique relative to GABA; format: cell-based; procedure, shortened: as §6
[35] = molecular target: Gamma-aminobutyric acid receptor subunit alpha-4 (Rattus norvegicus) (UniProt P28471); test: Intrinsic activity at recombinant rat GABAA alpha-4-beta-3-gamma-2 receptor expressed in HEK293 cells assessed as induction of current at 1 mM by whole-cell patch-clamp technique relative to GABA; format: cell-based; procedure, shortened: as §6
Gamma-aminobutyric acid receptor subunit alpha-4 (Rattus norvegicus), sequence (P28471 whole entry): as the sequence (P28471 whole entry, one chain of several) above

[36] = molecular target: GABA-A receptor; alpha-1/beta-2/gamma-2 (Rattus norvegicus) (UniProt P18508+P62813+P63138); test: Intrinsic activity at recombinant rat GABAA alpha-1-beta-3-gamma-2 receptor expressed in HEK293 cells assessed as induction of current at 1 mM by whole-cell patch-clamp technique relative to GABA; format: cell-based; procedure, shortened: as §6

T1 sequence (P62813 whole entry, one chain of several): as the sequence (P62813 whole entry) above

SMILES: Cl.Sc1nnc(C2CCNCC2)o1
- EC50 [1]: 9500 µM
- EC50 [2]: 5500 µM
- EC50 [3]: 10000 µM
- Activity [4]: 20%
- Activity [5]: 60%
- Activity [6]: 17%
- IC50 [7]: 59 µM
- IC50 [8]: 56 µM
- IC50 [9]: 46 µM
- Activity [10]: 6.8%
- Activity [11]: 9%
- Activity [12]: 3%
- Activity [13]: 80%
- Activity [14]: 47%
- Activity [15]: 40%
- Activity [16]: 77%
- Activity [17]: 68%
- inhibition [18]: 91%
- inhibition (Rattus norvegicus [19]): 68%
- inhibition (Rattus norvegicus [20]): 94%
- inhibition [21]: 64%
- logIC50 (Rattus norvegicus [22]): 1.67
- logIC50 [23]: 1.82
- IC50 [24]: 66 µM
- Activity [25]: 48%
- Activity [26]: 23%
- Activity [27]: 13%
- Activity [28]: 39%

SMILES: NCc1nnc(O)o1
- EC50 [29]: 2300 µM
- EC50 [30]: 128 µM
- EC50 [31]: 137 µM
- EC50 [32]: 30 µM
- inhibition [18]: 102%
- inhibition (Rattus norvegicus [19]): 99%
- inhibition (Rattus norvegicus [20]): 104%
- inhibition [21]: 97%
- IC50 [33]: 1.4 µM
- logIC50 (Rattus norvegicus [22]): 0.139
- logIC50 [23]: 0.048
- IC50 [24]: 1.1 µM
- Activity [34]: 1.03
- Activity [25]: 0.95
- Activity [35]: 0.97
- Activity [36]: 0.93
- Activity [26]: 0.88
- Activity [27]: 0.59
